Measurements published in ChEMBL document CHEMBL1128437, “Derivatives of 17-phenyl-18,19,20-trinorprostaglandin F2 alpha isopropyl ester: potential antiglaucoma agents” (J Med Chem, 1995).
Values joined by “and” are separate entries in the source; they are usually repeats but may differ in a detail not shown here. Identical values can stand only once.

Legend:
Felis catus [1] = organism: Felis catus; assay: Concentration giving half-maximal contraction of the cat iris sphincter muscle was determined in vitro; type: functional
Procedure, shortened: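 Compounds were tested as hydrolysed free acids on isolated cat iris sphincter in organ baths. Bath solution was bicarbonate physiological saline with glucose plus indomethacin 2.8 × 10⁻⁶ M, atropine 10⁻⁷ M and propranolol 10⁻⁶ M. Resting tension was 150 mg, with at least 30 min equilibration. Cumulative dosing was at 5–10 min intervals. Isometric contraction was normalised to each tissue's maximum, averaged over four preparations, and fitted with a Hill equation for EC50.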

Monkey [2] = assay: The maximal difference in Intraocular Pressure (IOP) measured in treated and control eyes. The effect was tested in monkey at a dose of 10.0 (ug/eye); type: functional, Cercopithecidae
Procedure, shortened: (§1)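 Cynomolgus monkeys trained for IOP measurement were sedated with ketamine (2–3 mg/kg) for transport and seated in restraint chairs under oxibuprocain local anaesthesia. One eye received a 10 µL drop of drug in 0.9% NaCl/0.5% polysorbate 80; the fellow eye received vehicle. IOP was read by pneumatonometer calibrated for monkey eyes before dosing and at 1, 2, 4 and 6 h. Matched-pair t test, n = 6.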

Felis catus [3] = organism: Felis catus; assay: The mean area between curves for Intraocular Pressure (IOP) measured in treated and control eyes. The effect was tested in cats at a dose of 3.0 (ug/eye); type: functional
Procedure, shortened: (§2)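 Domestic female cats, 2–3 kg, trained for IOP measurement. One eye received a topical drop (20 µL) of drug in 0.9% NaCl with 0.5% polysorbate 80; the other eye received vehicle. IOP was read by pneumatonometer under oxibuprocain local anaesthesia before dosing and at 1, 3, 6 and 23 h. The maximal treated-minus-control difference was taken. Area between curves is the treated-eye AUC minus control-eye AUC, per animal.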

Felis catus [4] = organism: Felis catus; assay: The maximal difference in Intraocular Pressure (IOP) between treated and control eyes. The effect was tested in cats at a dose of 1.0 (ug/eye); type: functional; procedure, shortened: as §2
Felis catus [5] = organism: Felis catus; assay: The maximal difference in […] pupil diameter between treated and control eyes. The effect was tested in cats at a dose of 1.0 (ug/eye); type: functional
Procedure, shortened: (§3)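 Trained female cats, 2–3 kg, were dosed unilaterally with one 20 µL topical drop of drug in 0.9% NaCl/0.5% polysorbate 80, with vehicle in the contralateral eye. Horizontal pupil diameter was measured with a millimetre ruler under constant 10 lux illumination before dosing and at 1, 3, 6 and 23 h. Reported as maximal treated–control difference or as area between curves, per animal.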

Monkey [6] = assay: The maximal difference in Intraocular Pressure (IOP) measured in treated and control eyes. The effect was tested in monkey at a dose of 3.0 (ug/eye); type: functional, Cercopithecidae; procedure, shortened: as §1
Felis catus [7] = organism: Felis catus; assay: The mean area between curves for Intraocular Pressure (IOP) measured in treated and control eyes. The effect was tested in cats at a dose of 1.0 (ug/eye); type: functional; procedure, shortened: as §2
Felis catus [8] = organism: Felis catus; assay: The mean ocular irritation in the treated eyes. An arbitrary scale of from 0 to 3 was used, 0 indicates absence of irritation and 3 complete closure of the lids. The effect was tested in cats at a dose of 3.0 (ug/eye); type: functional
Procedure, shortened: (§4)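 Ocular irritation was scored in the treated eye of trained female cats, 2–3 kg. Drug was given as one topical 20 µL drop in 0.9% NaCl with 0.5% polysorbate 80. The contralateral eye got vehicle only.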

Felis catus [9] = organism: Felis catus; assay: The maximal difference in […] pupil diameter between treated and control eyes. The effect was tested in cats at a dose of 3.0 (ug/eye); type: functional; procedure, shortened: as §3
Felis catus [10] = organism: Felis catus; assay: The mean area between curves for pupil diameter between treated and control eyes. The effect was tested in cats at a dose of 3.0 (ug/eye); type: functional; procedure, shortened: as §3
Felis catus [11] = organism: Felis catus; assay: The mean ocular irritation in the treated eyes. An arbitrary scale of from 0 to 3 was used, 0 indicates absence of irritation and 3 complete closure of the lids. The effect was tested in cats at a dose of 1.0 (ug/eye); type: functional; procedure, shortened: as §4
Felis catus [12] = organism: Felis catus; assay: The maximal difference in Intraocular Pressure (IOP) between treated and control eyes. The effect was tested in cats at a dose of 3.0 (ug/eye); type: functional; procedure, shortened: as §2
Felis catus [13] = organism: Felis catus; assay: The mean area between curves for pupil diameter between treated and control eyes. The effect was tested in cats at a dose of 1.0 (ug/eye); type: functional; procedure, shortened: as §3
Oryctolagus cuniculus [14] = organism: Oryctolagus cuniculus; assay: The mean area between curves for conjunctival hyperemia between treated and control eyes. The effect was tested in rabbit at a dose of 0.5 (ug/eye)
Monkey [15] = assay: The mean area between curves for Intraocular Pressure (IOP) measured in treated and control eyes. The effect was tested in monkey at a dose of 10.0 (ug/eye); type: functional, Cercopithecidae; procedure, shortened: as §1
Monkey [16] = assay: The mean area between curves for Intraocular Pressure (IOP) measured in treated and control eyes. The effect was tested in monkey at a dose of 3.0 (ug/eye); type: functional, Cercopithecidae; procedure, shortened: as §1
Oryctolagus cuniculus [17] = organism: Oryctolagus cuniculus; assay: The maximal difference in conjunctival hyperemia between treated and control eyes. The effect was tested in rabbit at a dose of 0.5 (ug/eye)
Felis catus [18] = organism: Felis catus; assay: The mean area between curves for Intraocular Pressure (IOP) measured in treated and control eyes. The effect was tested in cats at a dose of 10.0 (ug/eye); type: functional; procedure, shortened: as §2
Felis catus [19] = organism: Felis catus; assay: The maximal difference in Intraocular Pressure (IOP) between treated and control eyes. The effect was tested in cats at a dose of 10.0 (ug/eye); type: functional; procedure, shortened: as §2
Felis catus [20] = organism: Felis catus; assay: The maximal difference in […] pupil diameter between treated and control eyes. The effect was tested in cats at a dose of 10.0 (ug/eye); type: functional; procedure, shortened: as §3
Felis catus [21] = organism: Felis catus; assay: The mean area between curves for pupil diameter between treated and control eyes. The effect was tested in cats at a dose of 10.0 (ug/eye); type: functional; procedure, shortened: as §3
Felis catus [22] = organism: Felis catus; assay: The mean ocular irritation in the treated eyes. An arbitrary scale of from 0 to 3 was used, 0 indicates absence of irritation and 3 complete closure of the lids. The effect was tested in cats at a dose of 10.0 (ug/eye); type: functional; procedure, shortened: as §4
Oryctolagus cuniculus [23] = organism: Oryctolagus cuniculus; assay: The maximal difference in conjunctival hyperemia between treated and control eyes. The effect was tested in rabbit at a dose of 0.1 (ug/eye)
Oryctolagus cuniculus [24] = organism: Oryctolagus cuniculus; assay: The mean area between curves for conjunctival hyperemia between treated and control eyes. The effect was tested in rabbit at a dose of 0.1 (ug/eye)

| SMILES | I ABC (Felis catus [3]) | Imax (Felis catus [4]) [mmHg] | Pmax (Felis catus [5]) [mm] | Imax (Monkey [6]) [mmHg] | I ABC (Felis catus [7]) | Irritation (Felis catus [8]) [arbitrary units] | Pmax (Felis catus [9]) [mm] | P ABC (Felis catus [10]) | Irritation (Felis catus [11]) [arbitrary units] | Imax (Felis catus [12]) [mmHg] | P ABC (Felis catus [13]) | H ABC (Oryctolagus cuniculus [14]) | I ABC (Monkey [16]) | Hmax (Oryctolagus cuniculus [17]) | I ABC (Felis catus [18]) | Imax (Felis catus [19]) [mmHg] | Pmax (Felis catus [20]) [mm] | P ABC (Felis catus [21]) | Irritation (Felis catus [22]) [arbitrary units] | further results |
| --- | --- | --- | --- | --- | --- | --- | --- | --- | --- | --- | --- | --- | --- | --- | --- | --- | --- | --- | --- | --- |
| O=C(O)CCC/C=C\C[C@@H]1[C@@H](/C=C/C(O)CCc2cccc(Br)c2)[C@H](O)C[C@@H]1O (stereo not given in full) | – | – | – | – | – | – | – | – | – | – | – | – | – | – | – | – | – | – | – | EC50 (Felis catus [1]): 33 nM and 4.9 nM |
| Cc1ccc(CC[C@H](O)/C=C/[C@@H]2[C@@H](C/C=C\CCCC(=O)OC(C)C)[C@@H](O)C[C@H]2O)cc1 | -28 | -1 | < -3.5 | <-1.6 | -4.3 | 0 | < -6 | <-73 | 0.2 | -1.3 | <-46 | 4.4 | -3.8 | <1.5 | – | – | – | – | – | Imax (Monkey [2]): -1.5 mmHg; I ABC (Monkey [15]): -3.5 |
| CC(C)OC(=O)CCC/C=C\C[C@@H]1[C@@H](/C=C/[C@@H](O)CCc2cccc(Br)c2)[C@H](O)C[C@@H]1O | -42.5 | -1 | < 6.3 | -2 | -12.9 | 0.3 | < -6.8 | <-125 | 0.2 | -2.7 | <-99 | 4.8 | -6.5 | <1.5 | <-49 | <-3.3 | < -6.7 | <-138 | 0.2 | – |
| CC(C)OC(=O)CCC/C=C\C[C@@H]1[C@@H](/C=C/[C@H](O)CCc2ccc(Br)cc2)[C@H](O)C[C@@H]1O | <-17 | -1 | < -2.2 | – | -14 | 0.2 | -0.7 | -2.2 | 0.5 | <-2 | -27 | 0.6 | – | <0.7 | -10 | <-2 | < -2.3 | -23 | 0 | Hmax (Oryctolagus cuniculus [23]): 0.2; H ABC (Oryctolagus cuniculus [24]): 0.3 |
| Cc1cccc(CCC(O)/C=C/[C@@H]2[C@@H](C/C=C\CCCC(=O)O)[C@@H](O)C[C@H]2O)c1 (stereo not given in full) | – | – | – | – | – | – | – | – | – | – | – | – | – | – | – | – | – | – | – | EC50 (Felis catus [1]; Felis catus, Sphincter muscle): 4.3 nM |
| CC(C)OC(=O)CCC/C=C\C[C@@H]1[C@@H](/C=C/[C@@H](O)CCc2ccc(Br)cc2)[C@H](O)C[C@@H]1O | – | 0.3 | < -1.5 | – | 3.4 | – | – | – | 0 | – | -18.1 | 1.2 | – | <0.5 | <-25 | <-3 | < -6 | -80 | 0.3 | Hmax (Oryctolagus cuniculus [23]): <1.1; H ABC (Oryctolagus cuniculus [24]): <2.2 |
| O=C(O)CCC/C=C\C[C@@H]1[C@@H](/C=C/C(O)CCc2ccccc2)[C@H](O)C[C@@H]1O (stereo not given in full) | – | – | – | – | – | – | – | – | – | – | – | – | – | – | – | – | – | – | – | EC50 (Felis catus [1]; Felis catus, Sphincter muscle): 0.71 nM |
| CC(C)OC(=O)CCC/C=C\C[C@@H]1[C@@H](/C=C/[C@H](O)CCc2cccc(Br)c2)[C@H](O)C[C@@H]1O | -6.2 | <1.2 | < -3.8 | -1.4 | 0.2 | 0 | < -5.3 | <-71 | 0 | -2 | <-50.3 | <2 | -6 | <1.2 | – | – | – | – | – | – |
